According to publication PMC11754507 (Ophthalmology Science, 2024):

What was measured:
[1] = system: systemic C3 activation (alternative pathway); details: serum concentration threshold for inhibition of systemic C3 activation; cited from earlier work
[2] = type: in vivo, human; details: intravitreal
Outline: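 Serum levels pooled from 4 clinical studies in adults with GA or nAMD, after single intravitreal 4, 10 or 20 mg or 15 mg monthly or every other month. LLOQ 0.10 μg/mL; BLQ samples (>20%) handled by M3 method. Vitreous dose compartment, first-order absorption into one serum compartment, first-order elimination; stepwise covariates (forward α=0.05, backward α=0.001); half-lives are median empirical Bayes estimates.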

[3] = system: systemic C3 activation (classical pathway); details: serum concentration threshold for inhibition of systemic C3 activation; cited from earlier work
[4] = median empirical Bayes estimated

pegcetacoplan
half-maximal effective concentration [EC50], alternative pathway [1]: 2.77 µg/mL
VC/F, Transformed Estimate ([2]; apparent volume of the central serum compartment, 261 patients with GA or nAMD): 1.83 L
half-life based on the slowest rate process [2]: approximately 2 weeks
absorption half-life (vitreous-to-serum) [2, 4]: 314 h
elimination half-life (serum) [2, 4]: 108 h
KA, Transformed Estimate ([2]; vitreous-to-serum absorption rate constant, 261 patients with GA or nAMD): 0.0528 day⁻¹
EC50, classical pathway [3]: 5.90 µg/mL
